The record followed here is ChEMBL document CHEMBL1629663, “Postantibiotic effects of telavancin against 16 gram-positive organisms” (Antimicrob Agents Chemother, 2009).

Values after ≈ are worked out from the molar mass of the structure shown. Bounds are passed on as bounds.

Type in all cases: functional
Assay [1] deals with Staphylococcus aureus. The assay can be described thus: Antimicrobial activity against vancomycin-intermediate-, methicillin-resistant Staphylococcus aureus 1287 assessed as time required to induce sub-MIC effect at 0.2 times MIC […] by plate counting method. In outline: (§1)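 SME, viable plate count method: no prior drug exposure. About 5 × 10^6 CFU/ml in Mueller-Hinton broth at 35°C received 0.2, 0.3 or 0.4× MIC, alongside a drug-free tube. Counts were taken at the start, then every 2 h until McFarland no. 1 turbidity, as log10 CFU/ml against time. Two separate experiments, each with a new inoculum.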

The subject of assay [2] is Staphylococcus aureus. The assay can be described thus: Antimicrobial activity against vancomycin-intermediate-, methicillin-resistant Staphylococcus aureus 555 assessed as time required to induce sub-MIC effect at 0.3 times MIC […] by plate counting method. In outline:
as §1

Assay [3] has as its system Staphylococcus aureus. The assay can be described thus: Antimicrobial activity against vancomycin-susceptible-, methicillin-resistant Staphylococcus aureus ATCC 33591 assessed as time required to induce post antibiotic sub-MIC effect at 0.3 times MIC […] by plate counting method. In short, it runs like this:
(§2)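 After 1 h preexposure to 10× MIC at 35°C and 1:1,000 dilution, cultures were split, and drug was re-added to final 0.2, 0.3 or 0.4× MIC, with a drug-free tube. Viable counts were taken every 2 h until McFarland 1 turbidity. Duration was derived from log10 CFU/ml versus time curves. Two experiments were run, each with a new inoculum.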

Assay [4] relates to Enterococcus faecalis. The assay can be described thus: Antimicrobial activity against Enterococcus faecalis ATCC 29212 assessed as time required to induce sub-MIC effect at 0.4 times MIC exposed for 2 hrs by plate counting method. In short, it runs like this:
(§3)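 Unexposed Mueller-Hinton broth cultures (about 5 × 10^6 CFU/ml, 35°C) were handled as in the PA-SME set but without the 10× MIC pre-exposure. They were diluted 1:1,000, then given telavancin at final 0.2, 0.3 or 0.4× MIC, with a drug-free control. Viable counts were taken every 2 h until McFarland no. 1 turbidity. Effect duration comes from log10 CFU/ml-time plots; two separate experiments with new inocula.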

The test system of assay [5] is Enterococcus faecium. The assay can be described thus: Antimicrobial activity against Enterococcus faecium HMC 588 assessed as time required to induce sub-MIC effect at 0.4 times MIC exposed for 2 hrs by plate counting method. In short, it runs like this:
as §3

Assay [6] relates to Staphylococcus aureus. The assay can be described thus: Antimicrobial activity against vancomycin-susceptible-, methicillin-resistant Staphylococcus aureus ATCC 33591 assessed as time required to induce post antibiotic sub-MIC effect at 0.4 times MIC […] by plate counting method. In short, it runs like this: as §2
Assay [7] relates to Staphylococcus aureus. The assay can be described thus: Antimicrobial activity against heterogenous vancomycin-intermediate-, methicillin-resistant Staphylococcus aureus 873 assessed as time required to induce post antibiotic sub-MIC effect at 0.2 times MIC pre-exposed to Telavancin […] by plate counting method. In outline:
(§4)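 PAE was first induced with 10× MIC for 1 h at 35°C (inoculum about 5 × 10^6 CFU/ml, Mueller-Hinton broth) and ended by 1:1,000 dilution. Cultures were then split and given 0.2, 0.3 or 0.4× MIC, with one tube left without drug. Viable counts were taken before exposure, after dilution, then every 2 h until McFarland no. 1 turbidity. Two separate experiments, each with a new inoculum.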

In assay [8] the test system is Enterococcus faecium. The assay can be described thus: Antimicrobial activity against Enterococcus faecium HMC 588 assessed as time required to induce post antibiotic sub-MIC effect at 0.2 times MIC pre-exposed to Telavancin […] by plate counting method. In outline: (§5)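 Mueller-Hinton broth cultures of about 5 × 10^6 CFU/ml were pre-exposed to telavancin at 10× MIC for 1 h at 35°C, then diluted 1:1,000. Telavancin was re-added to final 0.2, 0.3 or 0.4× MIC, alongside a drug-free tube. Viable counts were taken before exposure, after dilution, then every 2 h until McFarland no. 1 turbidity. Duration comes from log10 CFU/ml-versus-time plots; two separate experiments with fresh inocula.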

For assay [9], the system named is Enterococcus faecalis. The assay can be described thus: Antimicrobial activity against Enterococcus faecalis ATCC 29212 assessed as time required to induce post antibiotic sub-MIC effect at 0.2 times MIC […] by plate counting method. In short, it runs like this: as §5
In assay [10] the test system is Enterococcus faecium. The assay can be described thus: Antimicrobial activity against Enterococcus faecium HMC 588 assessed as time required to induce post antibiotic sub-MIC effect at 0.3 times MIC […] by plate counting method. In outline: as §5
Assay [11] deals with Enterococcus faecalis. The assay can be described thus: Antimicrobial activity against Enterococcus faecalis HMC 571 assessed as time required to induce post antibiotic sub-MIC effect at 0.4 times MIC […] by plate counting method. In outline: as §4
Assay [12] has as its system Enterococcus faecalis. The assay can be described thus: Antimicrobial activity against Enterococcus faecalis ATCC 29212 assessed as time required to induce post antibiotic sub-MIC effect at 0.4 times MIC […] by plate counting method. In outline:
as §5

Assay [13] deals with Streptococcus agalactiae. The assay can be described thus: Antimicrobial activity against Streptococcus agalactiae HMC 5 by microdilution method.
For assay [14], the system named is Enterococcus faecium. The assay can be described thus: Antimicrobial activity against Enterococcus faecium HMC 588 assessed as time required to induce sub-MIC effect at 0.2 times MIC exposed for 2 hrs by plate counting method. In short, it runs like this: as §3
In assay [15] the test system is Staphylococcus aureus. The assay can be described thus: Antimicrobial activity against vancomycin-susceptible-, methicillin-resistant Staphylococcus aureus 1307 assessed as post-antibiotic effect at 10 times MIC pre-exposed to Telavancin for 1 hr by plate counting method. In short, it runs like this:
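Direct colony suspensions (~5 × 10^6 CFU/ml) were exposed to 10× MIC for 1 h at 35°C with shaking in Mueller-Hinton broth, then diluted 1:1,000 to remove drug. Viable plate counts were taken before exposure, at 0 h, then every 2 h until turbidity reached McFarland 1. PAE = T − C, the time for counts to rise 1 log10 versus the unexposed control. Two separate experiments were run.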

For assay [16], the system named is Streptococcus agalactiae. The assay can be described thus: Antimicrobial activity against Streptococcus agalactiae HMC 5 assessed as time required to induce post antibiotic sub-MIC effect at 0.3 times MIC […] by plate counting method. In outline: as §5
Assay [17] has as its system Enterococcus faecalis. The assay can be described thus: Antimicrobial activity against Enterococcus faecalis ATCC 29212 assessed as time required to induce sub-MIC effect at 0.3 times MIC exposed for 2 hrs by plate counting method. In outline:
as §3

Assay [18] deals with Enterococcus faecium. The assay can be described thus: Antimicrobial activity against Enterococcus faecium HMC 588 by microdilution method. (In broth dilution the organism is exposed to a series of concentrations in liquid medium.)
Assay [19] deals with Streptococcus agalactiae. The assay can be described thus: Antimicrobial activity against Streptococcus agalactiae HMC 5 assessed as time required to induce post antibiotic sub-MIC effect at 0.4 times MIC […] by plate counting method. In short, it runs like this:
as §5

The test system of assay [20] is Staphylococcus aureus. The assay can be described thus: Antimicrobial activity against vancomycin-susceptible-, methicillin-resistant Staphylococcus aureus 1307 assessed as time required to induce sub-MIC effect at 0.2 times MIC exposed for 2 hrs by plate counting method. In short, it runs like this: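 Sub-MIC effect: cultures not preexposed to drug were diluted and handled as in the PA-SME procedure in Mueller-Hinton broth with final 0.2, 0.3 or 0.4× MIC, plus a drug-free control. Viable plate counts were taken every 2 h until McFarland 1 turbidity. Duration was derived from growth curves. Two experiments were run, each with a new inoculum.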

The subject of assay [21] is Enterococcus faecalis. The assay can be described thus: Antimicrobial activity against Enterococcus faecalis HMC 571 assessed as time required to induce post antibiotic sub-MIC effect at 0.2 times MIC pre-exposed to Telavancin […] by plate counting method. In outline: as §5

In general, MIC refers to the lowest concentration that inhibits growth of the organism. Higher therefore signals a less susceptible organism. As for `CCCCCCCCCCNCCN[C@@]1(C)C[C@H](O[C@H]2[C@H](Oc3c4cc5cc3Oc3ccc(cc3Cl)[C@@H](O)[C@@H](NC(=O)[C@@H](CC(C)C)NC)C(=O)N[C@@H](CC(N)=O)C(=O)N[C@H]5C(=O)N[C@H]3C(=O)N[C@H](C(=O)N[C@H](C(=O)O)c5cc(O)c(CNCP(=O)(O)O)c(O)c5-c5cc3ccc5O)[C@H](O)c3ccc(c(Cl)c3)O4)O[C@H](CO)[C@@H](O)[C@@H]2O)O[C@@H](C)[C@H]1O` [TELAVANCIN], the PAE in the assay with Staphylococcus aureus [1] is 0 h; in the assay on Staphylococcus aureus [2], 1.7 h; in the assay with Staphylococcus aureus [3], greater than 10 h; in the assay with Enterococcus faecalis [4], 3.6 h; in the assay on Enterococcus faecium [5], 8.8 h; with Staphylococcus aureus [6], greater than 10 h. Further, the PAE with Staphylococcus aureus [7] was 3.6 h; in the assay on Enterococcus faecium [8] it was 1.9 h; in the assay with Enterococcus faecalis [9], 5.3 h; in the assay on Enterococcus faecium [10], 8.9 h; with Enterococcus faecalis [11], 10.6 h; in the assay on Enterococcus faecalis [12] it was greater than 10.7 h. The PAE is 1.2 h in the assay with Enterococcus faecium [14]; 1.1 h in the assay with Staphylococcus aureus [15]; 4.7 h with Streptococcus agalactiae [16]; 2 h in the assay with Enterococcus faecalis [17]; greater than 10.7 h in the assay with Streptococcus agalactiae [19]; 1 h in the assay on Staphylococcus aureus [20]. Also, the PAE in the assay on Enterococcus faecalis [21] is 3.9 h. Moreover, the minimal inhibitory concentration (MIC) in the assay on Streptococcus agalactiae [13] and in the assay on Enterococcus faecium [18] was 0.12 µg/mL (≈ 0.0684 µM) in each case.
